Experimental data reported in ChEMBL document CHEMBL3407471, “Development of potent inhibitors of pyocyanin production in Pseudomonas aeruginosa” (J Med Chem, 2015).
pIC50: −log10 of the molar value. Calls of active or inactive are those of the source.

How the values were obtained:
Pseudomonas aeruginosa [1] = assay: Inhibition of quorum sensing activity in wild-type Pseudomonas aeruginosa PA14 assessed as inhibition of pyocyanin production at 100 uM by spectrophotometry relative to control; format: functional
Method in brief: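 Wild-type P. aeruginosa PA14 cultures exposed to compound at 100 μM. Pyocyanin read as absorbance at 695 nm. Efficacy scaled so that wild-type pyocyanin level = 0% and absorbance equal to background medium = 100%.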

Pseudomonas aeruginosa [2] = assay: Antimicrobial activity against wild-type Pseudomonas aeruginosa PA14; format: functional
Escherichia coli [3] = assay: Agonist activity at RhlR in Escherichia coli at 100 uM
Pseudomonas aeruginosa [4] = assay: Inhibition of quorum sensing activity in wild-type Pseudomonas aeruginosa PA14 assessed as inhibition of pyocyanin production by spectrophotometry relative to control; format: functional
Method in brief: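 Pyocyanin produced by wild-type PA14, read by absorbance at 695 nm, across a range of compound levels. IC50 derived from the dose–response.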

Escherichia coli [5] = assay: Agonist activity at LasR in Escherichia coli at 100 uM
Escherichia coli [6] = assay: Antagonist activity at LasR in Escherichia coli assessed as reduction of AHL-induced GFP production at 100 uM
Escherichia coli [7] = assay: Antagonist activity at RhlR in Escherichia coli assessed as reduction of AHL-induced GFP production at 100 uM
[8] = Effect on pyocyanin oxidation state in cell free culture fluid up to 17 hrs by spectrophotometry; format: ADME
Method in brief: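 Cell-free culture fluids already containing pyocyanin incubated with compound, to test for a change in pyocyanin oxidation state independent of its production.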

Row | SMILES | Efficacy (Pseudomonas aeruginosa [1]) | Activity (Pseudomonas aeruginosa [2]) | also measured
1 | O=C(CCCCCNc1cccc(F)c1)Nc1ccnc(C(F)(F)F)c1 | 100% | inactive | –
2 | CCCCCCCCCC(=O)CC(=O)Nc1ccccn1 | 44% | inactive | –
3 | O=C(CCCOc1cccc(Br)c1)Nc1ccnc(C(F)(F)F)c1 | 43% | inactive | –
4 | CCCCCCCCCCCC(=O)Nc1c(F)c(F)nc(F)c1F | -12% | inactive | –
5 | CCCCCCCCCCCC(=O)Nc1ccnc(C(F)(F)F)c1 | 27% | inactive | –
6 | O=C(CCCCCOc1cccc(Br)c1)Nc1ccncc1C(F)(F)F | 15% | inactive | –
7 | Cc1cccc(OCCCCCC(=O)Nc2ccnc(C(F)(F)F)c2)c1 | 81% | inactive | –
8 | O=C(CCCCCOc1ccc(F)cc1)Nc1ccnc(C(F)(F)F)c1 | 54% | inactive | –
9 | O=C(CCCCCOc1ccccc1Br)Nc1ccnc(C(F)(F)F)c1 | 94% | inactive | –
10 | CCCCCCCCCC(=O)CC(=O)Nc1ccc2c(c1)c1ccccc1n2CC | 9.3% | inactive | –
11 | O=C(CCCCCOc1cccc(Br)c1)Nc1ccnc(F)c1 | 31% | inactive | –
12 | O=C(CCCCCCOc1cccc(Br)c1)Nc1ccnc(C(F)(F)F)c1 | 23% | inactive | –
13 | CCCCCCCCCCCC(=O)Nc1ccnc(Br)c1 | 34% | inactive | –
14 | O=C(CCCCCOc1cccc(Br)c1)Nc1cc(C(F)(F)F)cc(C(F)(F)F)c1 | 44% | inactive | –
15 | CCCCCCCCCCCC(=O)Nc1ccnc(C)c1 | -19% | inactive | –
16 | CCCCCCCCCCCCCCCCOC(=O)C1COc2ccccc21 (stereo not given) | 1.5% | inactive | –
17 | COc1cc(NC(=O)CCCCCCCOc2cccc(Br)c2)ccn1 | 60% | inactive | –
18 | O=C(CCCOc1cccc(Br)c1)Nc1ccnc(F)c1 | 32% | inactive | –
19 | CCCCCCCCCCCC(=O)Nc1ccc2oc3c(c2c1)CCCC3 | 6.1% | inactive | –
20 | CCCCCCCCCCCCNC(=O)Cc1c[nH]c2ccccc12 | 0.6% | inactive | –
21 | O=C(CCCCCOc1cccc([N+](=O)[O-])c1)Nc1ccnc(C(F)(F)F)c1 | 39% | inactive | –
22 | CCCCCCCCCCCC(=O)Nc1cnccn1 | -38% | inactive | –
23 | O=C(CCCCCOc1c(F)cccc1F)Nc1ccnc(C(F)(F)F)c1 | 66% | inactive | –
24 | O=C(CCCCCOc1cccc(I)c1)Nc1ccnc(C(F)(F)F)c1 | 95% | inactive | –
25 | O=C(CCCCC#Cc1cccc(F)c1)Nc1ccnc(C(F)(F)F)c1 | 97% | inactive | –
26 | CCCCCCCCCCCCNC(=O)c1cc2ccccc2n1C | -9.2% | inactive | –

Row | SMILES | Efficacy (Pseudomonas aeruginosa [1]) | Activity (Pseudomonas aeruginosa [2]) | also measured
27 | CCCCCCCCCC(=O)CC(=O)Nc1cccnc1 | 10% | inactive | –
28 | O=C(CCCCCOc1cccc(F)c1)Nc1ccnc(C(F)(F)F)c1 | 103% | inactive | Activity (Escherichia coli [3]): inactive; pIC50 (Pseudomonas aeruginosa [4]): 5.20; Activity (Escherichia coli [5]): inactive; Activity (Escherichia coli [6]): inactive; Activity (Escherichia coli [7]): inactive
29 | CCCCCCCCCCCC(=O)Nc1cccnc1 | 34% | inactive | –
30 | CCCCCCCCCCCC(=O)Nc1ccncn1 | 55% | inactive | –
31 | COc1cc(NC(=O)CCCCCOc2cccc(Br)c2)ncn1 | 41% | inactive | –
32 | CCCCCCCCCCCC(=O)Nc1ccc2c(c1)c1ccccc1n2CC | -1% | inactive | –
33 | O=C(CCCCOc1cccc(Br)c1)Nc1ccnc(C(F)(F)F)c1 | 95% | inactive | –
34 | CCCCCCCCCCCC(=O)Nc1ccc2[nH]ccc2c1 | -11% | inactive | –
35 | COc1cc(NC(=O)CCCCCOc2cccc(Br)c2)ccn1 | 73% | inactive | –
36 | COc1cc(NC(=O)CC(=O)CCCOc2cccc(Br)c2)ccn1 | 40% | inactive | –
37 | O=C(CCCCCOc1cccc(Br)c1)Nc1ccncn1 | 27% | inactive | –
38 | O=C(CCCCCOc1c(F)c(F)c(F)c(F)c1F)Nc1ccnc(C(F)(F)F)c1 | 21% | inactive | –
39 | CCCCCCCCCCCC(=O)O/N=C1\COc2ccccc21 | 12% | inactive | –
40 | O=C(CCCCCOc1cccc(Br)c1)Nc1ccnc(Cl)c1 | 89% | inactive | –
41 | O=C(CCCCCOc1ccc(Br)cc1)Nc1ccnc(C(F)(F)F)c1 | 88% | inactive | –
42 | O=C(CCCCCCc1cccc(F)c1)Nc1ccnc(C(F)(F)F)c1 | 96% | inactive | –
43 | CCCCCCCCCC(=O)CC(=O)Nc1ccncc1 | 63% | inactive | Activity (Escherichia coli [3]): inactive; pIC50 (Pseudomonas aeruginosa [4]): 6.80; Stability [8]: Stable; Activity (Escherichia coli [5]): inactive; Activity (Escherichia coli [6]): inactive; Activity (Escherichia coli [7]): inactive
44 | O=C(CCCOc1cccc(Br)c1)Nc1ccncc1 | 21% | inactive | –
45 | CCCCCCCCCCCC(=O)Nc1ccnc(OC)c1 | -5.1% | inactive | –
46 | CCCCCCCCCCCC(=O)N1CCN(c2ccncc2)CC1 | -42% | inactive | –
47 | CCCCCCCCCCCC(=O)NCc1ccncc1 | 7.7% | inactive | –
48 | O=C(CCCCCOc1cccc(C(F)(F)F)c1)Nc1ccnc(C(F)(F)F)c1 | 59% | inactive | –
49 | CCCCCCCCCC(=O)CC(=O)Nc1cnccn1 | 21% | inactive | –
50 | O=C(CCCCCOc1ccccc1O)Nc1ccnc(C(F)(F)F)c1 | 95% | inactive | –
51 | COc1nccc(NC(=O)CCCCCOc2cccc(Br)c2)n1 | 16% | inactive | –
52 | CCCCCCCCCCCC(=O)Nc1ncccn1 | 23% | inactive | –

Row | SMILES | Efficacy (Pseudomonas aeruginosa [1]) | Activity (Pseudomonas aeruginosa [2]) | also measured
53 | COc1cc(NC(=O)CCCCCCOc2cccc(Br)c2)ccn1 | 75% | inactive | –
54 | COc1cc(NC(=O)CCCOc2cccc(Br)c2)ccn1 | 20% | inactive | –
55 | CCCCCCCCCCCC(=O)Nc1ccncc1 | 28% | inactive | –
56 | CCCCCCCCCC(=O)CC(=O)Nc1ccncn1 | 64% | inactive | –
57 | CCCCCCCCCCCCNC(=O)c1ccncc1 | 13% | inactive | –
58 | CCCCCCCCCCCCNC(=O)c1c[nH]c2ccccc12 | 4.4% | inactive | –
59 | O=C(CCCCCOc1cccc(Br)c1)Nc1ccncc1 | 53% | inactive | –
60 | CCCCCCCCCCCC(=O)Nc1cc(C)nc2ccccc12 | -24% | inactive | –
61 | CCCCCCCCCCCC(=O)Nc1ccncc1C(F)(F)F | -17% | inactive | –
62 | COc1cc(NC(=O)CCCCOc2cccc(Br)c2)ccn1 | 81% | inactive | –
63 | CCCCCCCCCC(=O)CC(=O)Nc1ncccn1 | -0.51% | inactive | –
64 | CCCCCCCCCC(=O)CC(=O)Nc1ccnc(F)c1 | -8.5% | inactive | –
65 | O=C(CCCCCOc1cccc(O)c1)Nc1ccnc(C(F)(F)F)c1 | 70% | inactive | –
66 | CCCCCCCCCC(=O)CC(=O)Nc1ccnc(OC)c1 | 24% | inactive | –
67 | O=C(CCCCCOc1cccc(Cl)c1)Nc1ccnc(C(F)(F)F)c1 | 101% | inactive | –
68 | O=C(CCCCCSc1cccc(F)c1)Nc1ccnc(C(F)(F)F)c1 | 94% | inactive | –
69 | CCCCCCCCCCCC(=O)OCc1ccncc1 | -15% | inactive | –
70 | CCCCCCCCCCCC(=O)Nc1ccccn1 | 55% | inactive | –
71 | N#Cc1cccc(OCCCCCC(=O)Nc2ccnc(C(F)(F)F)c2)c1 | 0.48% | inactive | –
72 | CCCCCCCCCCCC(=O)Nc1ccnc(F)c1 | 70% | inactive | Activity (Escherichia coli [3]): inactive; pIC50 (Pseudomonas aeruginosa [4]): 5.36; Activity (Escherichia coli [5]): inactive; Activity (Escherichia coli [6]): inactive; Activity (Escherichia coli [7]): inactive
73 | O=C(CCCCCOc1cccc(Br)c1)Nc1cccc(C(F)(F)F)c1 | 62% | inactive | –
74 | O=C(CCCCCOc1ccc(F)cc1F)Nc1ccnc(C(F)(F)F)c1 | 49% | inactive | –
75 | Cc1cc(NC(=O)CCCCCOc2cccc(Br)c2)ccn1 | 80% | inactive | –
76 | O=C(CCCCCOc1ccccc1F)Nc1ccnc(C(F)(F)F)c1 | 78% | inactive | –
77 | COc1cc(NC(=O)CCCCCOc2cccc(Br)c2)nc(OC)n1 | 15% | inactive | –
